Series [1] concerns Mus musculus. Put plainly: Anticonvulsant activity in CF-1 albino mouse assessed as protection from maximal electric shock-induced seizures at 100 mg/kg, ip measured after 0.25 hrs. The series is classed as functional, organism-based. Details: dose 100 mg/kg.
Series [2] has as its system Rattus norvegicus. Kind of series: Anticonvulsant activity in Sprague-Dawley rat assessed as protection from maximum electric shock-induced seizures at 30 mg/kg, po measured after 2 hrs. The series is classed as functional. The method in brief: (§1)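 Male Sprague–Dawley rats, four per group, given 30 mg/kg orally as a suspension in 0.5% methylcellulose/water. MES stimulus 150 mA, 60 Hz, 0.2 s via corneal electrodes. Tested at 0.25, 0.5, 1, 2 and 4 h; value is rats protected out of four.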

Series [3] relates to Mus musculus. Put plainly: Anticonvulsant activity in ip dosed CF-1 albino mouse assessed as protection from maximal electric shock-induced seizures measured after 4 hrs. The conditions noted are these: read-out: MED. The class given is functional. The method in brief:
(§2)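 Male CF-1 mice dosed ip at 30, 100 or 300 mg/kg, suspension in 0.5% methylcellulose/water. MES: corneal electrodes primed with electrolyte containing anaesthetic, 50 mA, 60 Hz, 0.2 s. Examined 0.5 and 4 h after dosing. Value is the minimum dose protecting half or more of the animals.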

The subject of series [4] is Mus musculus. Kind of series: Anticonvulsant activity in CF-1 albino mouse assessed as protection against 6 Hz psychomotor seizure at 100 mg/kg, ip measured after 2 hrs. The class given is functional. The conditions noted are these: route intraperitoneal. Put shortly: (§3)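 6-Hz psychomotor seizure in male CF-1 mice, compound suspended in 0.5% methylcellulose/water, given ip (100 or 75 mg/kg). Corneal stimulation with 0.2 ms monopolar rectangular pulses at 6 Hz for 3 s, 32 mA, constant-current device. Protected if normal exploratory behaviour resumes within 10 s. Tested 0.25–4 h after dosing; value is mice protected out of four.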

In series [5] the test system is Mus musculus. Put plainly: Anticonvulsant activity in ip dosed CF-1 albino mouse assessed as protection from maximal electric shock-induced seizures. The series is classed as functional. The method in brief: (§4)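 ED50 and TD50 determined in male CF-1 mice after ip dosing (0.5% methylcellulose suspension) at the previously estimated time of peak effect. MES 50 mA, 60 Hz, 0.2 s. Groups of eight, with doses varied until at least three points fell between 10–90% protection or motor impairment. Regression gives ED50/TD50 with 95% confidence intervals; PI = TD50/ED50.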

For series [6], the species on record is Mus musculus. Put plainly: Protective index, ratio of TD50 for CF-1 albino mouse to ED50 for CF-1 albino mouse assessed as protection from maximum electric shock-induced seizures. The class given is functional. Put shortly: as §4
Series [7] concerns Mus musculus. Kind of series: Anticonvulsant activity in CF-1 albino mouse assessed as protection against 6 Hz psychomotor seizure at 100 mg/kg, ip measured after 4 hrs. The class given is functional. To be noted: route intraperitoneal. The method in brief:
as §3

The test system of series [8] is Rattus norvegicus. Kind of series: Anticonvulsant activity in Sprague-Dawley rat assessed as protection from maximum electric shock-induced seizures at 30 mg/kg, po measured after 0.5 hrs. The series is classed as functional. Put shortly: as §1
Series [9] relates to Mus musculus. Kind of series: Anticonvulsant activity in CF-1 albino mouse assessed as protection against 6 Hz psychomotor seizure at 100 mg/kg, ip measured after 0.25 hrs. To be noted: route intraperitoneal. The series is classed as functional. Put shortly: as §3
Series [10] deals with Mus musculus. Kind of series: Anticonvulsant activity in ip dosed CF-1 albino mouse assessed as protection from maximal electric shock-induced seizures measured after 0.5 hrs. The class given is functional. To be noted: read-out: MED. Put shortly: as §2
Series [11] concerns Mus musculus. Kind of series: Neurotoxicity in CF-1 albino mouse assessed as motor impairment at 300 mg/kg, ip measured after 0.5 hrs by rotarod test. The class given is toxicity, organism-based. Details: dose 300 mg/kg, route intraperitoneal. To be noted: in vivo. The method in brief:
(§5)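 Rotarod neurotoxicity in male CF-1 mice given ip doses of 30, 100 or 300 mg/kg (0.5% methylcellulose suspension), examined 0.5 and 4 h after dosing. Impairment means failing to hold balance on the rod for 1 min. Value is the minimum dose causing toxicity in half or more of the animals; response comments are recorded.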
On the technique in general: In the rotarod test animals must keep their balance on a rotating rod.

Series [12] deals with Rattus norvegicus. Put plainly: Anticonvulsant activity in Sprague-Dawley rat assessed as protection from maximum electric shock-induced seizures at 30 mg/kg, po measured after 4 hrs. The class given is functional. The method in brief: as §1
The test system of series [13] is Mus musculus. Put plainly: Anticonvulsant activity in CF-1 albino mouse assessed as protection against 6 Hz psychomotor seizure at 100 mg/kg, ip measured after 0.5 hrs. The class given is functional. To be noted: route intraperitoneal. Put shortly:
as §3

Series [14] has as its system Rattus norvegicus. Kind of series: Anticonvulsant activity in Sprague-Dawley rat assessed as protection from maximum electric shock-induced seizures at 30 mg/kg, po measured after 1 hr. The series is classed as functional. Put shortly:
as §1

The subject of series [15] is Mus musculus. Put plainly: Anticonvulsant activity in CF-1 albino mouse assessed as protection against 6 Hz psychomotor seizure at 100 mg/kg, ip measured after 1 hr. The class given is functional. To be noted: route intraperitoneal. Put shortly: as §3
Series [16] deals with Rattus norvegicus. Kind of series: Neurotoxicity in Sprague-Dawley rat assessed as motor impairment at 30 mg/kg, po by rotarod test. The series is classed as toxicity, organism-based. Details: dose 30 mg/kg, route oral. To be noted: in vivo. Put shortly: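 Male Sprague–Dawley rats, four animals, oral 30 mg/kg in 0.5% methylcellulose/water. Motor impairment on the rotarod (failure to keep balance for 1 min) assessed alongside MES at five times from 0.25 to 4 h.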

Series [17] can be described thus: Neurotoxicity in ip dosed CF-1 albino mouse assessed as motor impairment by rotarod test. The class given is toxicity, organism-based. To be noted: in vivo.
Series [18] deals with Rattus norvegicus. Put plainly: Anticonvulsant activity in Sprague-Dawley rat assessed as protection from maximum electric shock-induced seizures at 30 mg/kg, po measured after 0.25 hrs. The series is classed as functional. The method in brief:
as §1

Series [19] has as its system Mus musculus. Put plainly: Anticonvulsant activity in CF-1 albino mouse assessed as protection from maximal electric shock-induced seizures at 100 mg/kg, ip measured after 1 hr. The series is classed as functional, organism-based. More on the design: dose 100 mg/kg.
For series [20], the system named is Mus musculus. Kind of series: Anticonvulsant activity in ip dosed maximal electric shock-induced CF-1 albino mouse assessed as time of peak effect. The series is classed as functional. Put shortly: as §4
Series [21] concerns Mus musculus. Put plainly: Neurotoxicity in CF-1 albino mouse assessed as motor impairment at 300 mg/kg, ip measured after 4 hrs by rotarod test. The class given is toxicity, organism-based. Details: dose 300 mg/kg, route intraperitoneal. The conditions noted are these: in vivo. Put shortly:
as §5

The species entered for series [22] is Rattus norvegicus. Put plainly: Protective index, ratio of TD50 for Sprague-Dawley rat to ED50 for Sprague-Dawley rat assessed as protection from maximum electric shock-induced seizures. The series is classed as functional. The method in brief:
(§6)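 Male Sprague–Dawley rats dosed orally (0.5% methylcellulose suspension). MES 150 mA, 60 Hz, 0.2 s; rotarod impairment is failure to keep balance for 1 min. Groups of eight, at the previously estimated time of peak effect, with doses varied until at least three points fell in the 10–90% range. ED50/TD50 with 95% confidence intervals from regression; PI = TD50/ED50.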

Series [23] relates to Mus musculus. Put plainly: Anticonvulsant activity in CF-1 albino mouse assessed as protection against 6 Hz psychomotor seizure at 75 mg/kg, ip measured after 0.5 hrs. The series is classed as functional. To be noted: route intraperitoneal. The method in brief: as §3
The subject of series [24] is Mus musculus. Put plainly: Anticonvulsant activity in CF-1 albino mouse assessed as protection from maximal electric shock-induced seizures at 300 mg/kg, ip measured after 0.5 hrs. The series is classed as functional, organism-based. Details: dose 300 mg/kg. Put shortly: as §2
Series [25] relates to Mus musculus. Put plainly: Anticonvulsant activity in CF-1 albino mouse assessed as protection against 6 Hz psychomotor seizure at 75 mg/kg, ip measured after 0.25 hrs. The class given is functional. The conditions noted are these: route intraperitoneal. The method in brief:
as §3

The subject of series [26] is Mus musculus. Kind of series: Anticonvulsant activity in CF-1 albino mouse assessed as protection against 6 Hz psychomotor seizure at 75 mg/kg, ip measured after 4 hrs. The series is classed as functional. The conditions noted are these: route intraperitoneal. The method in brief:
as §3

Series [27] is described as follows: Neurotoxicity in po dosed Sprague-Dawley rat assessed as motor impairment measured at time of peak effect by rotarod test. The class given is toxicity, organism-based. The conditions noted are these: in vivo. Put shortly: as §6
The test system of series [28] is Rattus norvegicus. Put plainly: Anticonvulsant activity in po dosed Sprague-Dawley rat assessed as protection from maximum electric shock-induced seizures. The class given is functional. Put shortly: as §6
The test system of series [29] is Mus musculus. Put plainly: Anticonvulsant activity in CF-1 albino mouse assessed as protection against 6 Hz psychomotor seizure at 75 mg/kg, ip measured after 1 hr. The series is classed as functional. The conditions noted are these: route intraperitoneal. The method in brief:
as §3

The test system of series [30] is Mus musculus. Kind of series: Anticonvulsant activity in CF-1 albino mouse assessed as protection against 6 Hz psychomotor seizure at 75 mg/kg, ip measured after 2 hrs. The series is classed as functional. The conditions noted are these: route intraperitoneal. The method in brief: as §3
In series [31] the test system is Rattus norvegicus. Put plainly: Anticonvulsant activity in po dosed maximum electric shock-induced Sprague-Dawley rat assessed as time of peak effect. The class given is functional. Put shortly: as §6

Active and inactive are the calls of the source. The calls are words filed in the database; no cut-off is given here. Where only a bound is given, the exact number is not on record here.

Broadly, the ED50 is the dose at which the effect has come halfway, by size or by number of responders. The TD50 is the 50% point of the dose-response relation for the toxic effect studied. As for `O=C1CC(c2ccccc2F)C(=O)N1CN1CCN(c2cccc(C(F)(F)F)c2)CC1` (racemic), the result in the series on Mus musculus [1] and in the series with Mus musculus [19] was Active. Moreover, the Activity is listed as 100% in the series on Rattus norvegicus [2]; 25% in the series with Mus musculus [4]; 25% in the series with Mus musculus [7]; 100% in the series with Rattus norvegicus [8]; 25% in the series with Mus musculus [9]; “Non-toxic” with Mus musculus [11]. In addition, the Activity is 50% in the series with Rattus norvegicus [12]; 75% in the series with Mus musculus [13]; 100% with Rattus norvegicus [14]; 0% in the series with Mus musculus [15]; “Non-toxic” in the series on Rattus norvegicus [16]; 25% in the series with Rattus norvegicus [18]. In addition, the Activity result in the series with Mus musculus [21] was “Non-toxic”. In addition, the minimal effective dose in the series on Mus musculus [3] was determined as 100 mg/kg; in the series with Mus musculus [10], 300 mg/kg. Moreover, the ED50 with Mus musculus [5] worked out at 41.4 mg/kg. Moreover, the “Ratio TD50/ED50” value in the series listed under Mus musculus [6] is reported as over 12.09. In addition, the TD50 in series [17] is over 500 mg/kg. The Time in the series on Mus musculus [20] was 4 h.
Turning to `O=C1CC(c2ccccc2Br)C(=O)N1CN1CCN(c2cccc(Cl)c2)CC1` (racemic), the Activity is 100% with Rattus norvegicus [2]; 25% with Mus musculus [23]; 25% with Mus musculus [25]; 25% in the series with Mus musculus [26]; 25% in the series on Rattus norvegicus [8]; “Non-toxic” in the series with Mus musculus [11]. Besides, the Activity in the series on Rattus norvegicus [12] is given as 100%; in the series with Rattus norvegicus [14], 50%; in the series on Mus musculus [29], 25%; in the series with Rattus norvegicus [16], “Non-toxic”; in the series on Rattus norvegicus [18] it was 0%; in the series with Mus musculus [30], 25%. Moreover, in the series on Mus musculus [21], the Activity result is reported as “Non-toxic”. In the series on Mus musculus [3], the minimal effective dose stood at 100 mg/kg. In the series filed under Rattus norvegicus [22], the “Ratio TD50/ED50” value is reported as 4.77. In addition, the outcome in the series with Mus musculus [24] was inactive. The TD50 in [27] is 126 mg/kg. In the series on Rattus norvegicus [28], the median effective dose (ED50) came out at 26.4 mg/kg. Further, the Time with Rattus norvegicus [31] turned out to be 4 h.

The record behind these values is ChEMBL document CHEMBL2086314, “Synthesis and anticonvulsant activity of new N-Mannich bases derived from 3-(2-fluorophenyl)- and 3-(2-bromophenyl)-pyrrolidine-2,5-diones. Part II” (Bioorg Med Chem, 2012).
